Each compound was assayed against T1, ATP-dependent translocase ABCB1 (Homo sapiens, UniProt P08183) (assay: TP_TRANSPORTER: Daunomycin accumulation in Caco-2 cells).
T1 sequence (P08183 whole entry): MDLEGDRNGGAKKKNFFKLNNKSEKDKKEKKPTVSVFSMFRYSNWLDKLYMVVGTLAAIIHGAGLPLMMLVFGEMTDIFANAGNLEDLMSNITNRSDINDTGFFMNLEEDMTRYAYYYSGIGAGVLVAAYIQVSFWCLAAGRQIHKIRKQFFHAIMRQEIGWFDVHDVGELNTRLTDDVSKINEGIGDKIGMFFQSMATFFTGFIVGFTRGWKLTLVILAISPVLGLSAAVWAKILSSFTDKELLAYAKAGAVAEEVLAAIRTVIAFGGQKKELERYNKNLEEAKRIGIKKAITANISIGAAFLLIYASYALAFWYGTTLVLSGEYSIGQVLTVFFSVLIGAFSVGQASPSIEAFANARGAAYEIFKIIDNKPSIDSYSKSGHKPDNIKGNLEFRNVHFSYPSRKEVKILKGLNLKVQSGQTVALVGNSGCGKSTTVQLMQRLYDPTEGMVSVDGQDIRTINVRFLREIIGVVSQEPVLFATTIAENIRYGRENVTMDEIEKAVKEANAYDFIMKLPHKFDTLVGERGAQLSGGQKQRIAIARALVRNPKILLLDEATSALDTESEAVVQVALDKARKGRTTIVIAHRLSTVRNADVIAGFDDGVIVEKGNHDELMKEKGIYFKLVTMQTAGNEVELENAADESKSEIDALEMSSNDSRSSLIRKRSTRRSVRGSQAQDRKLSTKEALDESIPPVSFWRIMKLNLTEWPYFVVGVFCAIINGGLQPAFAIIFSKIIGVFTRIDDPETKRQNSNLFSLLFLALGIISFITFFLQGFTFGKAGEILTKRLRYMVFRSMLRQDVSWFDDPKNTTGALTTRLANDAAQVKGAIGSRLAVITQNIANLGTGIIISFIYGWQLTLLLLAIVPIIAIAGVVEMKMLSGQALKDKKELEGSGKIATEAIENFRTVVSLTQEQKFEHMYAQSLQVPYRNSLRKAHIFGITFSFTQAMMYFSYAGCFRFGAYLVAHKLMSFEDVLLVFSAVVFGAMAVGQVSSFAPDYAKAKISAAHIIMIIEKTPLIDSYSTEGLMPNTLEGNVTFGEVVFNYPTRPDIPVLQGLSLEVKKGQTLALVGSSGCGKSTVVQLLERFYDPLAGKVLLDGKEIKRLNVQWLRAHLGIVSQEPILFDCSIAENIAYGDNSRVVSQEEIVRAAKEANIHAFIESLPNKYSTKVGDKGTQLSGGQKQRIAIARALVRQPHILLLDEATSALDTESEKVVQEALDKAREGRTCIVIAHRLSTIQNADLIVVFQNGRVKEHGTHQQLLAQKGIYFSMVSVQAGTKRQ
Type: functional, cell-based
Outline: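 Caco-2 monolayers (passages 40–66) grown 14 days on collagen-coated 24-well plates. After two PBS washes and equilibration in HBSS with 4 mM bicarbonate and 10 mM HEPES, pH 7.4, cells were incubated with 40 nM [3H]-daunomycin ± sample for 2 h at 37°C. Ice-cold PBS/0.05% azide washes, Triton X-100 lysis, scintillation counting. Expressed as % of control, mean±s.d., n=3.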
For `OCC(O)CO` [GLYCERIN], the Activity was “is not an inhibitor [-]”. In the case of `CCCCCC/C=C\CCCCCCCC(=O)OCC(O)CO` (stereo unspecified) [1-Monopalmitolein], the Activity is reported as “inhibitor [+]”. For `CCCCCCCCCCCCCCCC(=O)O.OCC(O)CO` [PALMITIC ACID + GLYCEROL], the Activity was “is not an inhibitor [-]”. `CCCCCCCCCCCCCCCCCC(=O)OCC(O)CO` (stereo unspecified) [GLYCERYL MONOSTEARATE] was tested, and the Activity was “inhibitor [+]”. With `CCCCCCCCCCCC(=O)OCC(O)CO` (stereo unspecified) [GLYCEROL MONOLAURATE] the Activity was “inhibitor [+]”. For `CCCCC/C=C/C/C=C/CCCCCCCC(=O)OCC(O)CO` (stereo unspecified) [1-Monolinolein], the Activity was “inhibitor [+]”. For `CCCCCCCCCCCCCCCC(=O)OCC(O)CO` (stereo unspecified) [1-Monopalmitin], the Activity was “inhibitor [+]”. With `CCCCCCCCCCCCCCCC(=O)OCC(CO)OC(=O)CCCCCCCCCCCCCCC` (stereo unspecified) [1,2-Dipalmitin] the Activity was “is not an inhibitor [-]”. With `CC/C=C/C/C=C/C/C=C/CCCCCCCC(=O)OCC(O)CO` (stereo unspecified) [1-Monolinolenin] the Activity was “inhibitor [+]”. In the case of `CCCCCCCCCCCCCCCC(=O)O` [PALMITIC ACID], the Activity is reported as “is not an inhibitor [-]”. With `CCCCCCCC(=O)OCC(O)CO` (stereo unspecified) [MONOCTANOIN COMPONENT A] the Activity was “inhibitor [+]”. In the case of `CCCCCCCCCCCCCC(=O)OCC(O)CO` (stereo unspecified), the Activity is reported as “inhibitor [+]”. In the case of `CCCCCCCCCC(=O)OCC(O)CO` (stereo unspecified) [MONOCTANOIN COMPONENT B], the Activity is reported as “inhibitor [+]”. For `CCCCCCCCCCCCCCCC(=O)OCC(COC(=O)CCCCCCCCCCCCCCC)OC(=O)CCCCCCCCCCCCCCC` [TRIPALMITIN], the Activity was “is not an inhibitor [-]”. For `CCCCCCCCCCCCCCCC(=O)OCC(O)COC(=O)CCCCCCCCCCCCCCC` [1,3-Dipalmitin], the Activity was “is not an inhibitor [-]”.

Each compound was assayed against T1, ATP-dependent translocase ABCB1 (assay: TP_TRANSPORTER: Rhodamine 123 accumulation in Caco-2 cells).
Type: functional, cell-based
Outline: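 Caco-2 monolayers (passages 40–66) grown 14 days on collagen-coated 24-well plates. Cells were equilibrated in HBSS with 4 mM bicarbonate and 10 mM HEPES, pH 7.4, then exposed to 15 μM rhodamine-123 ± sample (2 mg ml−1 extracts) for 2 h at 37°C. After ice-cold PBS/0.05% azide washes, fluorescence was read at ex 485/em 544 nm. Expressed as % of control, mean±s.d., n=4.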
BITTER MELON was tested, and the Activity was “inhibitor [+]”.

Reference: ChEMBL document CHEMBL2074473, “Inhibitory effect of a bitter melon extract on the P-glycoprotein activity in intestinal Caco-2 cells” (Br J Pharmacol, 2004)
